Test results: ChEMBL document CHEMBL2385050 (J Med Chem, 2013)

Assays:
[1] = Apparent oral clearance in NOD/SCID mouse at 100 mg/kg, po by LC-MS-MS analysis; assay type: ADME, organism-based; design: dose 100 mg/kg, route oral; conditions: in vivo
Procedure, shortened: (§1)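 Mixed E,Z material (E:Z 45:55 by LC-MS-MS), 100 mg/kg single oral gavage, 10-week-old female NOD/SCID mice. Each mouse bled once by tail vein (n = 3 per time point), sampling up to 24 h. Plasma E and Z isomers quantified by LC-MS-MS. Parameters are from mean plasma concentrations (n = 3).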

Mus musculus [2] = experiment: (§2) AUClast in NOD/SCID mouse at 100 mg/kg, po by LC-MS-MS analysis; assay type: ADME, organism-based, Plasma; design: time 0 - last, dose 100 mg/kg, route oral; conditions: in vivo; procedure, shortened: as §1
[3] = Apparent volume of distribution during terminal phase in NOD/SCID mouse at 100 mg/kg, po by LC-MS-MS analysis; assay type: ADME, organism-based; design: dose 100 mg/kg, route oral; conditions: in vivo, read-out: Vz/F; procedure, shortened: as §1
Mus musculus [4] = experiment: Clast in NOD/SCID mouse at 100 mg/kg, po by LC-MS-MS analysis; assay type: ADME, organism-based; design: dose 100 mg/kg, route oral; conditions: in vivo; procedure, shortened: as §1
Estrogen receptor = biological target: T1, Estrogen receptor (Homo sapiens, UniProt P03372); experiment: Displacement of fluorescent ES2 from human recombinant ERalpha after 2 hrs by fluorimetric analysis
T1 sequence (P03372 whole entry): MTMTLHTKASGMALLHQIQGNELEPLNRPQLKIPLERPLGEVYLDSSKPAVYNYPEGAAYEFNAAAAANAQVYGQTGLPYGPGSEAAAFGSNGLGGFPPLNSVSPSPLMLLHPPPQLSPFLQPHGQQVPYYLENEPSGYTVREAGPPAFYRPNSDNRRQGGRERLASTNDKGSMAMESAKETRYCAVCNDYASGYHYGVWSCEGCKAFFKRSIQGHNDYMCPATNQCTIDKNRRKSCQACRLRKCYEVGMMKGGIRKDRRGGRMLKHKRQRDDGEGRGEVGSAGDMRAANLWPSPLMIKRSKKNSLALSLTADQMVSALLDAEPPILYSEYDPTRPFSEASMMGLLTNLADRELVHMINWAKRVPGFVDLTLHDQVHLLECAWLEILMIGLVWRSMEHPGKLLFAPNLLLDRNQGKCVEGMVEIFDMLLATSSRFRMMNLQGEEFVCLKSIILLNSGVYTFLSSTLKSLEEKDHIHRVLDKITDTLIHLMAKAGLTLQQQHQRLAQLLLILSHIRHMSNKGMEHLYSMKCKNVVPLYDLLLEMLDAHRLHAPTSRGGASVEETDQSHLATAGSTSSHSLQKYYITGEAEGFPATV

Mus musculus [5] = experiment: Cmax in NOD/SCID mouse at 100 mg/kg, po by LC-MS-MS analysis; assay type: ADME, organism-based; design: dose 100 mg/kg, route oral; conditions: in vivo; procedure, shortened: as §1
Mus musculus [6] = experiment: Tmax in NOD/SCID mouse at 100 mg/kg, po by LC-MS-MS analysis; assay type: ADME, organism-based; design: dose 100 mg/kg, route oral; conditions: in vivo; procedure, shortened: as §1
Mus musculus [7] = experiment: Half life in NOD/SCID mouse at 100 mg/kg, po by LC-MS-MS analysis; assay type: ADME, organism-based; design: dose 100 mg/kg, route oral; conditions: in vivo; procedure, shortened: as §1
[8] = biological target: T2, Estrogen receptor (Homo sapiens) (UniProt P03372); experiment: Displacement of fluorescent ES2 from human recombinant ERalpha at 100 uM after 2 hrs by fluorimetric analysis relative to control
T2 sequence (whole entry): T1 sequence (P03372 whole entry)
Procedure, shortened: (§3)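 Fluorescence polarization competition with fluorescent estrogen ligand ES2 (9 nM) and recombinant human ER-α (30 nM) or ER-β (20 nM). Buffer: 100 mM potassium phosphate, 100 μg/mL BGG, 0.02% NaN3. Samples in methanol or methanol/dichloromethane; 2 h incubation protected from light. Read at Ex/Em 485/530 nm. Result is % polarization remaining vs vehicle control; mean of at least three experiments.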

Aromatase [9] = biological target: T3, Aromatase (Homo sapiens, UniProt P11511); experiment: Inhibition of human recombinant microsomal aromatase-mediated 7-methoxy-4-trifluoromethylcoumarin conversion to 7-hydroxytrifluoromethylcoumarin preincubated for 10 mins measured after 30 mins by fluorescence assay
T3 sequence (P11511 whole entry): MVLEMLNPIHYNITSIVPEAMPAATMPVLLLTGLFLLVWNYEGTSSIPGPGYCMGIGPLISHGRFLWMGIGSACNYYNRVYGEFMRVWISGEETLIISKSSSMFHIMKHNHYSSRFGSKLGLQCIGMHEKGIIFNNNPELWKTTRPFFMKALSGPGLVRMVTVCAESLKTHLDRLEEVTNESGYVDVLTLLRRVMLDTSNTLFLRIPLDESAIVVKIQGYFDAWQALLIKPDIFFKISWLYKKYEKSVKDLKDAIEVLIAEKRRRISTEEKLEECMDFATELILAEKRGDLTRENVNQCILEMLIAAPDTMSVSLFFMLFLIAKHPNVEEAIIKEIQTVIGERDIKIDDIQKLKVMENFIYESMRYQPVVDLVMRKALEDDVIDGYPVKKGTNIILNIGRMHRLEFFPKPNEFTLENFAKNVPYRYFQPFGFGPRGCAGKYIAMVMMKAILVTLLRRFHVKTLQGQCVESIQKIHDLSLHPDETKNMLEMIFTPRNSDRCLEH
Procedure, shortened: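 Recombinant human CYP19 with MFC substrate in 0.1 M potassium phosphate pH 7.4; samples in methanol or methanol/dichloromethane, prewarmed 10 min at 37 °C with NADPH-generating cofactor mix (NADP+, MgCl2, glucose-6-phosphate, G6PDH), then 30 min reaction, stopped with 0.1 M Tris base in acetonitrile.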

[10] = biological target: Estrogen receptor beta (Homo sapiens) (UniProt Q92731); experiment: Displacement of fluorescent ES2 from human recombinant ERbeta at 100 uM after 2 hrs by fluorimetric analysis relative to control; procedure, shortened: as §3
Aromatase [11] = biological target: T3, Aromatase; experiment: Inhibition of human recombinant placental aromatase
Procedure, shortened: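 Recombinant human aromatase (CYP19) in microsomal incubations with fluorogenic substrate MFC, read as conversion to HFC. Compounds in methanol or methanol/dichloromethane, prewarmed 10 min at 37 °C with NADPH-regenerating mix, then enzyme/substrate in 0.1 M potassium phosphate pH 7.4 added. Activity given as % of vehicle control.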

Aromatase [12] = biological target: T3, Aromatase; experiment: Inhibition of human recombinant microsomal aromatase-mediated 7-methoxy-4-trifluoromethylcoumarin conversion to 7-hydroxytrifluoromethylcoumarin at 50 uM preincubated for 10 mins measured after 30 mins by fluorescence assay relative to control; conditions: probe 7-methoxy-4-trifluoromethylcoumarin
Procedure, shortened: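 Recombinant human CYP19 microsomal incubation, linear-range conditions. Samples in methanol or methanol/dichloromethane, prewarmed 10 min at 37 °C with NADPH-regenerating cofactor mix. Enzyme and MFC substrate added in 0.1 M potassium phosphate pH 7.4; 30 min reaction; stopped with Tris base in acetonitrile. HFC read at Ex/Em 409/530 nm against a standard curve. Result is % activity remaining vs vehicle; mean of at least three experiments.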

[13] = as §2; assay type: ADME, organism-based, Plasma; design: time 0 - last, dose 100 mg/kg, route oral; conditions: NOD/SCID, plasma; procedure, shortened: as §1

Estrogen receptor beta (Homo sapiens), sequence (Q92731 whole entry): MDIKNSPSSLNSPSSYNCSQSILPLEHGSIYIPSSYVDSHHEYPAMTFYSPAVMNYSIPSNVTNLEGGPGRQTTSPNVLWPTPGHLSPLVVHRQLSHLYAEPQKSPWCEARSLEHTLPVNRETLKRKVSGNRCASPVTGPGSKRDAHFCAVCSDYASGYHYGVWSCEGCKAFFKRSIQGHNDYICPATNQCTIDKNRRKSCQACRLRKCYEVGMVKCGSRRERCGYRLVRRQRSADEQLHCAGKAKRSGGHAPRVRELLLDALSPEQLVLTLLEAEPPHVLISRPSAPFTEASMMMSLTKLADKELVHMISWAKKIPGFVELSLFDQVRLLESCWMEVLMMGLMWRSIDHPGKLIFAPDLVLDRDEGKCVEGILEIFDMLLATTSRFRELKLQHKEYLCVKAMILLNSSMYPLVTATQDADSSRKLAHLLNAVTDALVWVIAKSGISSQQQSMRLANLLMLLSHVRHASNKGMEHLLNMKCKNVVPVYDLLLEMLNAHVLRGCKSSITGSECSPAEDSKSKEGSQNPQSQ

## CC/C(=C(/c1ccc(O)cc1)c1ccc(OCCN)cc1)c1ccccc1
[1]
  CL/F: 1.52 mL/min
Mus musculus [2]
  AUClast: 5800 ng·h/mL
[3]
  Vd/F: 2.8 L
Mus musculus [4]
  Clast: 100 ng/mL
Estrogen receptor
  EC50: 0.0587 µM
Mus musculus [5]
  Cmax: 700 ng/mL
Mus musculus [6]
  Tmax: 2 h
Mus musculus [7]
  t1/2: 21.4 h

## CC/C(=C(\c1ccc(O)cc1)c1ccc(OCC(N)=O)cc1)c1ccccc1
[8]
  Activity: 57%
Aromatase [9]
  IC50: 9.26 µM
[10]
  Activity: 71%

## CCC(=C(c1ccc(O)cc1)c1ccc(OCCN(C)C)cc1)c1ccccc1
Aromatase [11]
  IC50: 530 µM

## CC/C(=C(/c1ccc(O)cc1)c1ccc(OC(=O)C(C)(C)C)cc1)c1ccccc1
[8]
  Activity: 68%
Aromatase [12]
  inhibition at 0.5 h, 50 µM: 8%
[10]
  Activity: 68%

## CC/C(=C(\c1ccc(O)cc1)c1ccc(OCCNC)cc1)c1ccccc1 (mixture of isomers) [ENDOXIFEN]
Aromatase [11]
  IC50: 6 µM

## CCC(=C(c1ccc(O)cc1)c1ccc(O)cc1)c1ccccc1
[8]
  Activity: 80%

## CC/C(=C(\c1ccc(O)cc1)c1ccc(OCCN)cc1)c1ccccc1
[1]
  CL/F: 0.267 mL/min
[13]
  AUC(0-t): 35100 ng·h/mL
[3]
  Vd/F: 0.5 L
Mus musculus [4]
  Clast: 900 ng/mL
Estrogen receptor
  EC50: 0.017 µM
Mus musculus [5]
  Cmax: 2100 ng/mL
Mus musculus [6]
  Tmax: 1 h
Mus musculus [7]
  t1/2: 22.7 h

## CC/C(=C(/c1ccc(OCC(N)=O)cc1)c1ccc(OC(=O)C(C)(C)C)cc1)c1ccccc1
[8]
  Activity: 56%
Aromatase [12]
  inhibition at 0.5 h, 50 µM: 0%
[10]
  Activity: 45%
